The source made the active and inactive calls. The rule behind the calls is not given here.
Assays:
[1] = target: Sodium- and chloride-dependent GABA transporter 3 (Homo sapiens, UniProt P48066, L314Q); assay: Inhibition of human GAT3 L314Q mutant expresses in tsA201 cells assessed as reduction in [3H]GABA uptake after 3 mins by scintillation counting method; assay type: cell-based
How it was run: (§1)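 Site-directed mutant transporters transiently transfected (PolyFect) into tsA201 cells, plated and used about 24 h later. Cells were washed with HBSS containing 20 mM HEPES, 1 mM CaCl2 and 1 mM MgCl2, pH 7.4. Uptake of 30 nM [3H]GABA was run with varied inhibitor concentrations for 3 min at 37 °C, then three ice-cold washes and scintillation counting. IC50 was taken from variable-slope sigmoidal fits. Triplicates, at least three independent experiments.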

[2] = target: Sodium- and chloride-dependent GABA transporter 1 (Homo sapiens, UniProt P30531); assay type: cell-based
Chain of Sodium- and chloride-dependent GABA transporter 1 (Homo sapiens, UniProt P30531) (P30531 whole entry): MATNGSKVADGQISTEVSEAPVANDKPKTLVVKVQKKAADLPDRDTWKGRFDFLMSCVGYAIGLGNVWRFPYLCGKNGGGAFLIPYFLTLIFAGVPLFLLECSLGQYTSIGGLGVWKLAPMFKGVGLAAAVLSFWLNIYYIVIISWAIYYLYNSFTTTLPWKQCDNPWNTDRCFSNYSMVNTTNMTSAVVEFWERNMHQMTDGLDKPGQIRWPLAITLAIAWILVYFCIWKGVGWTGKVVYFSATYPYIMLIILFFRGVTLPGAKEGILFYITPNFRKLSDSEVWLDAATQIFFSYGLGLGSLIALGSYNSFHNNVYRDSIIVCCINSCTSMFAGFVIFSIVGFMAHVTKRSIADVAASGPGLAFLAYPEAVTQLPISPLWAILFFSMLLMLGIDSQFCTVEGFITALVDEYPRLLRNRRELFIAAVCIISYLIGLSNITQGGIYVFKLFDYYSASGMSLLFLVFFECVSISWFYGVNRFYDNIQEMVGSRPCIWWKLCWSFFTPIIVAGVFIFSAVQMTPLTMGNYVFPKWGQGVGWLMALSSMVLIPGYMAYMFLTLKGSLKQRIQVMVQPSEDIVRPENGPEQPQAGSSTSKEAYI

[3] = target: T1, Sodium- and chloride-dependent GABA transporter 2 (Homo sapiens, UniProt Q9NSD5); assay: Inhibition of human GAT2 expresses in tsA201 cells assessed as reduction in [3H]GABA uptake after 3 mins by scintillation counting method; assay type: cell-based
T1 sequence (Q9NSD5 whole entry): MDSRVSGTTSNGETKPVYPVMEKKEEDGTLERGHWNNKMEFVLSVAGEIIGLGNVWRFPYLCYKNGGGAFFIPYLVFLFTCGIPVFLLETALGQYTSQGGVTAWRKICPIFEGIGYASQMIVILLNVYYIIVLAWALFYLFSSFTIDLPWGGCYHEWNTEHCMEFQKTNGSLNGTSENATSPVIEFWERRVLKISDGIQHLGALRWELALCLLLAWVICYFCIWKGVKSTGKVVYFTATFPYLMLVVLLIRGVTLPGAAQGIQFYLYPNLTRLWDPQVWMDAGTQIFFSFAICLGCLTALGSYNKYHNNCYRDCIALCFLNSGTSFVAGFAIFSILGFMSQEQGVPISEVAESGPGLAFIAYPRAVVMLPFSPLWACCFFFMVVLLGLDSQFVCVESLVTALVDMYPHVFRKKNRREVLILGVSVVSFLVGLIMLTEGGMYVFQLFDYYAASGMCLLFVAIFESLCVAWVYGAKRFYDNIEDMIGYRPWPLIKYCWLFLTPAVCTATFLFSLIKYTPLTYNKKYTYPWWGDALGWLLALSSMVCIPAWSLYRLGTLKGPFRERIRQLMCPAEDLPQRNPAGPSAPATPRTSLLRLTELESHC
How it was run: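 Wild-type human GAT transiently expressed in tsA201 cells via pcDNA5/FRT and PolyFect. Uptake of 30 nM [3H]GABA was run for 3 min at 37 °C in HBSS/20 mM HEPES with 1 mM CaCl2 and 1 mM MgCl2, pH 7.4, across a range of test concentrations. Ice-cold washes were followed by scintillation counting. IC50 was obtained by sigmoidal variable-slope fitting, reported as mean pIC50 ± S.E.M.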

[4] = target: Sodium- and chloride-dependent GABA transporter 1 (Mus musculus, UniProt P31648); assay: Inhibition of mouse GAT1 expressed in HEK293 cells assessed as reduction in [3H]GABA uptake after 3 mins by scintillation counting method; assay type: cell-based
How it was run: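 HEK293 lines stably expressing a single mouse GAT subtype, kept under blasticidin-S (5 µg/mL) selection. Cells were assayed about 24 h after plating with 30 nM [3H]GABA plus varying compound concentrations for 3 min at 37 °C in HBSS buffered with 20 mM HEPES (1 mM CaCl2, 1 mM MgCl2, pH 7.4). Cells were washed ice-cold and radioactivity counted. IC50 came from sigmoidal variable-slope fits.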

[5] = target: 5-hydroxytryptamine receptor 2B (Homo sapiens) (UniProt P41595); assay: Displacement of [3H]LSD from human 5-HT2B receptor expressed in HEK cell membranes at 10 uM after 90 mins by scintillation counting method
Chain of 5-hydroxytryptamine receptor 2B (Homo sapiens) (P41595 whole entry): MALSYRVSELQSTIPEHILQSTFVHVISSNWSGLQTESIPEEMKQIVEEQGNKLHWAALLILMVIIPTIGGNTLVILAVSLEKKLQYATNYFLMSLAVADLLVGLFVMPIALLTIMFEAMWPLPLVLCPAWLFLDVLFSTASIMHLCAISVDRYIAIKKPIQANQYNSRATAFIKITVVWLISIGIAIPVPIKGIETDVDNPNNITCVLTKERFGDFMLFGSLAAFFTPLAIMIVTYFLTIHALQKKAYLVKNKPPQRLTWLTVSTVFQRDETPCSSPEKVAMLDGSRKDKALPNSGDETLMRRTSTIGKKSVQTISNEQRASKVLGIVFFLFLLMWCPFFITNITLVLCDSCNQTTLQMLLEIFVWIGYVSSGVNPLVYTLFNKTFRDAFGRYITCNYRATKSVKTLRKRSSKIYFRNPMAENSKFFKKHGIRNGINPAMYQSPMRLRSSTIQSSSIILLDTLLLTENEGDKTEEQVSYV

[6] = target: D(4) dopamine receptor (Homo sapiens) (UniProt P21917); assay: Displacement of [3H]N-methylspiperone from human Dopamine receptor D4 receptor at 10 uM after 90 mins by scintillation counting method
Chain of D(4) dopamine receptor (Homo sapiens) (P21917 whole entry): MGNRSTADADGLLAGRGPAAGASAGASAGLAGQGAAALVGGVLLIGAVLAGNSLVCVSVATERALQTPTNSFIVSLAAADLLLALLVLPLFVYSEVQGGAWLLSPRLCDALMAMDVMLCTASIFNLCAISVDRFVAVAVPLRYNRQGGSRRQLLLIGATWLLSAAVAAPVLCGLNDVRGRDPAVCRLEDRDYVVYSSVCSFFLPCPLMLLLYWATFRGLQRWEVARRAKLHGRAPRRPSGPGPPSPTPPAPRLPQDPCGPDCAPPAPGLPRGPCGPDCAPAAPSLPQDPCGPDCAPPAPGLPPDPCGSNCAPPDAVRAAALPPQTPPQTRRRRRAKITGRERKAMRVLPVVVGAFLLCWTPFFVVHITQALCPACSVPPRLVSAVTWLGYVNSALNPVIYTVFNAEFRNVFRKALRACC

[7] = target: Sodium- and chloride-dependent betaine transporter (Homo sapiens, UniProt P48065, Q299L); assay: Inhibition of human BGT1 Q299L mutant expressed in tsA201 cells assessed as reduction in [3H]GABA uptake after 3 mins by scintillation counting method; assay type: cell-based
Chain of Sodium- and chloride-dependent betaine transporter (Homo sapiens, UniProt P48065, Q299L) (P48065 whole entry Q299L): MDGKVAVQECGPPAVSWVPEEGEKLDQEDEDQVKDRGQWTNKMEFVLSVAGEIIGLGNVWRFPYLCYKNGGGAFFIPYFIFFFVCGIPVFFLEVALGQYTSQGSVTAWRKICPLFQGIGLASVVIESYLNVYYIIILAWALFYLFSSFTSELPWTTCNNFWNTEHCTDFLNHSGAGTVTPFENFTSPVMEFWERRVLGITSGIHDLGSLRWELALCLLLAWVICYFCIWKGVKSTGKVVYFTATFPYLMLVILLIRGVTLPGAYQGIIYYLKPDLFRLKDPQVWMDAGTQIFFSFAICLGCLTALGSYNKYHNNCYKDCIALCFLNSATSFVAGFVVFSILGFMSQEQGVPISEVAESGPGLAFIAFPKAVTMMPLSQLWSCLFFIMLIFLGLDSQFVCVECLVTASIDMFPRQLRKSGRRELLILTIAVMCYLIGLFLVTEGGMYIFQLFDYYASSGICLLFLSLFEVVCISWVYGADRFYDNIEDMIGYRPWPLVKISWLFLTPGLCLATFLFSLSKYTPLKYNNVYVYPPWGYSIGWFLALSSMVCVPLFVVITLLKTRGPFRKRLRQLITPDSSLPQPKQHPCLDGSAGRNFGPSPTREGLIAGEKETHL
How it was run: as §1, with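 “7.4.” for “7.4. Uptake of 30 nM [3H]GABA was run with varied inhibitor concentrations for 3 min at 37 °C, then three ice-cold washes and scintillation counting.”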

[8] = target: Sodium- and chloride-dependent betaine transporter (Homo sapiens, UniProt P48065, I386F); assay: Inhibition of human BGT1 I386F mutant expressed in tsA201 cells assessed as reduction in [3H]GABA uptake after 3 mins by scintillation counting method; assay type: cell-based
Chain of Sodium- and chloride-dependent betaine transporter (Homo sapiens, UniProt P48065, I386F) (P48065 whole entry I386F): as the sequence (P48065 whole entry Q299L) above, with L299Q, I386F counted along it
How it was run: (§2)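 tsA201 cells transiently transfected with wild-type or mutant human BGT1 (PolyFect) were plated about 24 h before assay. Three ice-cold washes followed, then scintillation counting.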

[9] = target: Sodium- and chloride-dependent betaine transporter (Homo sapiens, UniProt P48065, Y453A); assay: Inhibition of human BGT1 Y453A mutant expressed in tsA201 cells assessed as reduction in [3H]GABA uptake after 3 mins by scintillation counting method; assay type: cell-based; how it was run: as §2
Chain of Sodium- and chloride-dependent betaine transporter (Homo sapiens, UniProt P48065, Y453A) (P48065 whole entry Y453A): as the sequence (P48065 whole entry Q299L) above, with L299Q, Y453A counted along it

[10] = target: Sodium- and chloride-dependent betaine transporter (Homo sapiens, UniProt P48065, Y453S/Y454A); assay: Inhibition of human BGT1 Y453S/Y454A double mutant expressed in tsA201 cells assessed as reduction in [3H]GABA uptake after 3 mins by scintillation counting method; assay type: cell-based; how it was run: as §2
Chain of Sodium- and chloride-dependent betaine transporter (Homo sapiens, UniProt P48065, Y453S/Y454A) (P48065 whole entry Y453S/Y454A): as the sequence (P48065 whole entry Q299L) above, with L299Q, Y453S, Y454A counted along it

[11] = target: Sodium- and chloride-dependent betaine transporter (Homo sapiens, UniProt P48065); assay: Inhibition of human BGT1/human GAT3 chimera B expresses in tsA201 cells assessed as reduction in [3H]GABA uptake after 3 mins by scintillation counting method; assay type: cell-based
Chain of Sodium- and chloride-dependent betaine transporter (Homo sapiens, UniProt P48065) (P48065 whole entry, looked up): as the sequence (P48065 whole entry Q299L) above, with L299Q counted along it
How it was run: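 BGT1/GAT3 chimeric constructs transiently expressed in tsA201 cells. After about 24 h, cells were washed in HEPES-buffered HBSS (1 mM CaCl2, 1 mM MgCl2, pH 7.4). IC50 came from variable-slope sigmoidal regression. Triplicates, at least two independent experiments.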

Chain of Sodium- and chloride-dependent GABA transporter 3 (P48066 whole entry L314Q): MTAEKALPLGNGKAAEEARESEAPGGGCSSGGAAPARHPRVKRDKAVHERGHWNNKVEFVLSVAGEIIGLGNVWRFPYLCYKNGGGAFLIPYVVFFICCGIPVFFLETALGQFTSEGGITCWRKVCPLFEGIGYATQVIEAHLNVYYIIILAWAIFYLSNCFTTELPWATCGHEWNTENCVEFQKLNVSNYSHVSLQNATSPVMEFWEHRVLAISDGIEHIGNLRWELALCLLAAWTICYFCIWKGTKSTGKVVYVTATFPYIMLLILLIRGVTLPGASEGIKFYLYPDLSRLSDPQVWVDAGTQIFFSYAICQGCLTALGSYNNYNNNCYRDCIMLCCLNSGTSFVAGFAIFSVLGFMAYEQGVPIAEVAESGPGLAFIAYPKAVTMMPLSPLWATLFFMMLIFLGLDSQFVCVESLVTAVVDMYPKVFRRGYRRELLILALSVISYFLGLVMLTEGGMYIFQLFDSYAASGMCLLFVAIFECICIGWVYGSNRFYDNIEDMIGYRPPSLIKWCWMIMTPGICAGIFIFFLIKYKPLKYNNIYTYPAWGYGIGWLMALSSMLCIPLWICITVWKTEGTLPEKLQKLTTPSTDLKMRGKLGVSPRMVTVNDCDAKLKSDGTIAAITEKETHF

Row | SMILES | IC50 [1] [µM] | IC50 ([2]; read-out: IC50) [µM] | IC50 ([3]; read-out: IC50) [µM] | IC50 [4] [µM] | inhibition [5] | inhibition [6] | IC50 [7] [µM] | IC50 ([8]; read-out: IC50) [µM] | IC50 ([8]; read-out: pIC50 (converted)) [µM] | IC50 [9] [µM] | IC50 ([10]; read-out: IC50) [µM] | IC50 ([10]; read-out: pIC50 (converted)) [µM] | IC50 [11] [µM] | IC50 [2] [µM] | IC50 [3] [µM]
1 | O=C(NC1CCN(Cc2ccccc2)CC1)c1ccc(Cl)nc1Cl | 405 | > 1000 | 479 | > 400 | Active | inactive | 8 | 47 | 43.7 | 23 | 15 | 12.9 | > 1000 |  | 
2 | O=C(NC1CCN(Cc2ccccc2)CC1)c1ccc(Cl)cc1Cl | 460 |  |  | > 200 | Active | Active | 3 | 8 |  | 19 | 6 |  | > 1000 | > 100 | > 100
